# Data taken from ChEMBL document CHEMBL1157581, “Synthesis, metabolism and in vitro cytotoxicity studies on novel lavendamycin antitumor agents” (Bioorg Med Chem, 2010).
# Activity calls are given as the source filed them. The calls are words filed in the database; no cut-off is given here.
# Legend:
# [1] = system: A549; test: Suppression of clonogenic survival of human A549 cells at <100 nM; type: functional, cell-based
# [2] = molecular target: NAD(P)H dehydrogenase [quinone] 1 (Homo sapiens) (UniProt P15559); test: Activity of human NQO1 assessed as initial rate of compound reduction per mg of protein at 25 uM in presence of NADH by cytochrome c reduction assay
# In short: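 Recombinant human NQO1 (0.1–3 µg) with cytochrome c 70 µM as terminal electron acceptor, NADH 1 mM, substrate 25 µM in 25 mM Tris-HCl pH 7.4 containing 0.7 mg/mL BSA and 0.1% Tween-20, room temperature, started with NADH. A550 followed; initial rate from linear 0–30 s segment, ε 21.1 mM⁻¹ cm⁻¹, µmol cytochrome c/min/mg NQO1; at least triplicate.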
# [3] = system: BE; test: Cytotoxicity against human BE cells expressing human NQO1 after 3 to 5 days by MTT assay; type: functional, cell-based
# In short: (§1)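 BE colon adenocarcinoma cells and NQO1-transfected BE-NQ cells (337 nmol/min/mg protein, DCPIP) in MEM with 10% FBS, 37 °C, 5% CO2. Seeded 10,000 cells/mL, attached 16 h, exposed 2 h, then washed out into fresh medium for 3–5 days. MTT 50 µg, 4 h, formazan in DMSO, A560; IC50 from semi-log plots of percent control.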
# [4] = system: BE; test: Cytotoxicity against NQO1 deficient human BE cells after 3 to 5 days by MTT assay; type: functional, cell-based; in short: as §1
# [5] = system: BE; test: Selectivity index, ratio of IC50 for NQO1 deficient human BE cells to IC50 for human BE cells expressing human NQO1
# [6] = system: A549; test: Inhibition of clonogenic survival of human A549 cells at 100 nM; type: functional
# [7] = system: BE; test: Selectivity index, ratio of IC50 for human BE cells expressing human NQO1 to IC50 for NQO1 deficient human BE cells; type: functional
# Sequence of NAD(P)H dehydrogenase [quinone] 1 (Homo sapiens) (P15559 whole entry): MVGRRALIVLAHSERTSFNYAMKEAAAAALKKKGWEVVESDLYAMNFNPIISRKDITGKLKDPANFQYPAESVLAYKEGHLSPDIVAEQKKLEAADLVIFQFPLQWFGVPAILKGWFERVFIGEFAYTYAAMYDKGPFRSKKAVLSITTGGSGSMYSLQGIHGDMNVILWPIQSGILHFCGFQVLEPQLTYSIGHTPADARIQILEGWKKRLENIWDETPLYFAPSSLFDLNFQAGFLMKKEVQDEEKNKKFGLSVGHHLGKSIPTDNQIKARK
Compound,Activity [2] [µmol/min],inhibition [1],IC50 [3] [µM],IC50 [4] [µM],Ratio IC50 [5],inhibition at 0.1 µM [6] [%],Ratio IC50 [7]
COC(=O)c1[nH]c(-c2ccc3c(n2)C(=O)C(NC(C)=O)=CC3=O)c2nc3ccccc3c-2c1C,–,Active,–,–,–,–,–
COC(=O)c1[nH]c(-c2ccc3c(n2)C(=O)C(=N)C(Cl)=C3O)c2nc3ccccc3c-2c1C,–,Active,–,–,–,70,–
COC(=O)c1cc2c([nH]c3ccccc32)c(-c2ccc3c(n2)C(=O)C(NC(C)=O)=CC3=O)n1,–,Active,–,–,–,–,–
CC(=O)NC1=CC(=O)c2ccc(-c3nc(C(=O)N4CCCC4)cc4c3[nH]c3ccccc34)nc2C1=O,43,–,6.2,13,2.1,–,–
CC(=O)NC1=CC(=O)c2ccc(-c3nc(C(=O)NCCO)cc4c3[nH]c3ccccc34)nc2C1=O,2.2,–,> 50,> 50,–,–,–
COC(=O)c1nc(-c2ccc3c(n2)C(=O)C(N)=C(OC)C3=O)c2[nH]c3ccccc3c2c1C,–,Active,–,–,–,–,–
N=C1C=C(O)c2ccc(-c3nc(C(N)=O)cc4c3[nH]c3ccccc34)nc2C1=O,–,–,–,–,–,100,–
CC(=O)NC1=CC(=O)c2ccc(-c3nc(C(=O)NCC(O)CO)cc4c3[nH]c3ccccc34)nc2C1=O (stereo not given),36,–,18,> 50,>2.8,–,–
COC(=O)c1nc(-c2ccc3c(n2)C(=O)C(NC(=O)c2ccco2)=CC3=O)c2[nH]c3ccccc3c2c1C,5.8,–,> 50,> 50,–,–,–
O=C(CCl)NC1=CC(=O)c2ccc(-c3nc(C(=O)N4CCCC4)cc4c3[nH]c3ccccc34)nc2C1=O,34,–,3,8,2.7,–,–
CC(=O)NC1=CC(=O)c2ccc(-c3nc(C(=O)N4CCN(Cc5ccccc5)CC4)cc4c3[nH]c3ccccc34)nc2C1=O,8.7,–,9.8,6.5,0.7,–,–

# Continued, in another order:
Activity [2] [µmol/min],Compound,inhibition [1],IC50 [3] [µM],IC50 [4] [µM],Ratio IC50 [5],inhibition at 0.1 µM [6] [%],Ratio IC50 [7]
103,NC1=CC(=O)c2ccc(-c3nc(C(=O)N4CCOCC4)cc4c3[nH]c3ccccc34)nc2C1=O,–,2,18,9,–,–
26,NC1=CC(=O)c2ccc(-c3nc(C(=O)NCCO)cc4c3[nH]c3ccccc34)nc2C1=O,–,1.1,1.1,1,–,–
31,COC(=O)c1nc(-c2ccc3c(n2)C(=O)C(N)=CC3=O)c2[nH]c3ccc(O)cc3c2c1C,–,5.7,14,2.5,–,–
2.9,CC(C)CCOC(=O)c1cc2c([nH]c3ccc(O)cc32)c(-c2ccc3c(n2)C(=O)C(N)=CC3=O)n1,–,> 50,> 50,–,–,–
6.8,CCCOC(=O)c1cc2c([nH]c3ccccc32)c(-c2ccc3c(n2)C(=O)C(NC(C)=O)=CC3=O)n1,–,2.4,3.2,1.3,–,–
5.2,CCCCOC(=O)c1cc2c([nH]c3ccccc32)c(-c2ccc3c(n2)C(=O)C(NC(=O)CCC(=O)O)=CC3=O)n1,–,7.6,12,1.6,–,–
28,COC(=O)c1cc2c([nH]c3ccccc32)c(-c2ccc3c(n2)C(=O)C(N)=CC3=O)n1,–,22,45,2,–,–
13,NC(=O)c1cc2c([nH]c3ccccc32)c(-c2ccc3c(n2)C(=O)C(NC(=O)CCl)=CC3=O)n1,–,5.8,12,2.1,–,–
6.9,CCOC(=O)c1cc2c([nH]c3ccccc32)c(-c2ccc3c(n2)C(=O)C(N)=C(Cl)C3=O)n1,–,> 50,> 50,–,–,–
20,COC(=O)c1cc2c([nH]c3ccccc32)c(-c2ccc3c(n2)C(=O)C(NC=O)=CC3=O)n1,–,10,14,1.4,–,–
35,NC1=CC(=O)c2ccc(-c3nc(C(=O)N4CCCC4)cc4c3[nH]c3ccccc34)nc2C1=O,–,45,> 50,>1.1,–,–
0.04,COC(=O)c1cc2c([nH]c3ccccc32)c(-c2ccc3c(n2)C(=O)C(NC(=O)C(C)C)=CC3=O)n1,–,> 50,> 50,–,–,–
3.6,CCOC(=O)c1cc2c([nH]c3ccccc32)c(-c2ccc3c(n2)C(=O)C(NC(C)=O)=CC3=O)n1,–,10,13,1.3,–,–
21,CCOC(=O)c1cc2c([nH]c3ccc(O)cc32)c(-c2ccc3c(n2)C(=O)C(NC(C)=O)=CC3=O)n1,–,4.8,4,0.8,–,–
3.9,CCC(C)OC(=O)c1cc2c([nH]c3ccccc32)c(-c2ccc3c(n2)C(=O)C(NC(C)=O)=CC3=O)n1 (stereo not given),–,40,33,–,–,0.8
